Hits are enriched below; roughly 1.7% of the tested compounds scored in any of these assays.
PP1 counter = PP1-alpha (human) inhibition in PP5 counter-screen | purified PP1alpha, OMFP fluorescence | inhibition, % at 6.7 µM | 320,000 compounds, 0.9% hits;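 active means inhibition above the mean inhibition of all tested compounds plus 3 SD, computed separately for each screening campaign, cut at about 15% in these data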
JMJD2C inh = blocks human GASC-1 demethylase activity | Q9H3R0 | GST-JMJD2C(1-420) H3K9me3 demethylation, DELFIA europium | inhibition, % at 2.35 µM | 330,000 compounds, 0.069% hits;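 active means more than half of a compound's replicate wells show inhibition beyond 50%, single wells judged on their own value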;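 further: signal counts dimethyl H3K9 product captured on neutravidin plate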
PP5 primary = blocks human protein phosphatase 5 activity. 320,000 compounds, 0.18% hits. AID 1987. purified PP5c, OMFP substrate fluorescence. inhibition, % at 6.7 µM;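 active means inhibition above the campaign's mean inhibition across all tested compounds plus 3 SD, cut at about 9.5% in these data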
m5-HT2A agonist = agonists of mouse serotonin 5-HT2A receptor (HTR2A); CHO-K1 mHTR2A beta-arrestin complementation, luminescence; percent of 30 µM serotonin response; activation, % at 7.6 µM; 360,000 compounds, 0.66% hits; AID 624169;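 active means activation above a run cutoff, the mean activation of all tested compounds plus 3 SD, cut at about 14% in these data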
Target sequence (P35363 whole entry, looked up): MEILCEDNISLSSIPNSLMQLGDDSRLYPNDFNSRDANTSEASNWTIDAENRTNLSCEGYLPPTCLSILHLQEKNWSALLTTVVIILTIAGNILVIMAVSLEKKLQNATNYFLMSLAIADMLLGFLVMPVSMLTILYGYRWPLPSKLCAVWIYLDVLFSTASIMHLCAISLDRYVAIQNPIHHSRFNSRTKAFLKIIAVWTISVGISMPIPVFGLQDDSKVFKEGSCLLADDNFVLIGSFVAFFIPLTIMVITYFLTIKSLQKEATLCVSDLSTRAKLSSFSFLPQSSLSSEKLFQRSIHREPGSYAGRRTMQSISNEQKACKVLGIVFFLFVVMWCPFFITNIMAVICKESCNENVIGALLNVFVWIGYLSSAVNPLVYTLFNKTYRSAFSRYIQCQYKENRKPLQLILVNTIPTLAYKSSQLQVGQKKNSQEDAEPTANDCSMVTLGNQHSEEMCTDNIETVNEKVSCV
T cell modulator = modulates CD8 T cell binding to vesicles | response (vesicle binding), % at 7 µM | 2C CD8+ T cell-vesicle binding, flow cytometry; stronger effect = lower value | 330,000 compounds, 0.068% hits;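 active means response, share of CD8 T cells binding vesicles, and their 90th percentile fluorescence all below set limits, cut at about 80% in these data, passing the limit was not always enough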;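 further: values below 100% mean blocked vesicle binding to the CD8+ T cells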
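Assay system – 2C mouse CD8+ T cells · Also added – QL9-loaded Drosophila micro-vesicles · Timing – Cell–vesicle co-incubation 1.5 h at 37 °C, staining 20 min on ice · Signal – flow cytometry of vesicle-bound cells · Measure – percent CD8+ FL2 mean versus row control · Controls – Peptide-free naked vesicles (low) and QL9 vesicles with 0.7% DMSO vehicle (high)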
OPRM1 ag = OPRM1 agonism in mouse HTR2A counterscreen; AID 624380; shares compounds with m5-HT2A agonist; 2,300 compounds, 5.3% hits; U2OS OPRM1 beta-arrestin PathHunter, luminescence; DMSO 0%, DAMGO 9.3 µM 100%; activation, % at 9.3 µM;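 active means mean activation above the mean of DMSO-only wells plus 3 SD, cut at about 0.5% in these data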
HTR2A ag conf = confirmation of mouse HTR2A serotonin receptor agonists. AID 624381. shares compounds with m5-HT2A agonist. CHO-K1 PathHunter beta-arrestin recruitment, luminescence; DMSO 0%, 30 µM serotonin 100%. 2,300 compounds, 19% hits. activation, % at 7.6 µM;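 active means mean activation across triplicates above the hit threshold derived in the original primary screen, cut at about 15% in these data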
Each line names hits and unclear results; the compound was inactive in the other large screens (follow-up assays come after a bar, where shown).

O=C(Nc1cnccn1)c1ccc(Cl)cc1	none
Nc1ccc(N2CCN(c3ccc(Cl)c(Cl)c3)CC2)cc1	m5-HT2A agonist 35 | OPRM1 ag inactive | HTR2A ag conf inactive
CC(=O)N1Cc2ccccc2CC1C(=O)NCc1ccccc1F (configuration not stated)	m5-HT2A agonist 16 | OPRM1 ag inactive | HTR2A ag conf inactive
C[C@H]1CN([C@@H](C)CO)C(=O)CCCn2cc(nn2)CO[C@@H]1CN(C)C(=O)NC1CCCCC1	none (no result: PP1 counter, JMJD2C inh, PP5 primary, T cell modulator)
CCc1ccc(CCC(=O)Nc2ccc(Br)cc2)o1	none
O=C(O)C1CCCCC1C(=O)NCCc1c[nH]c2ccccc12 (configuration not stated)	m5-HT2A agonist 38.1 | OPRM1 ag inactive | HTR2A ag conf 15.5
O=C(/C=C/[C@H]1O[C@@H](n2ccc(=O)[nH]c2=O)[C@H](O)[C@@H]1O)NCCN1CCCCC1	m5-HT2A agonist 16 (no result: PP1 counter, JMJD2C inh, PP5 primary, T cell modulator) | OPRM1 ag inactive | HTR2A ag conf inactive
Cc1cc(C)n(-c2nnc(C)n2N)n1	m5-HT2A agonist 18 | OPRM1 ag inactive | HTR2A ag conf inactive
O=C(c1cc2nc(-c3ccco3)cc(C(F)(F)F)n2n1)N1CCCc2ccccc21	m5-HT2A agonist 23 | OPRM1 ag inactive | HTR2A ag conf inactive
Cc1cccc(NC(=O)CSc2nnc(-c3ccco3)n2CC2CCCO2)n1 (configuration not stated)	m5-HT2A agonist 15 | OPRM1 ag inactive | HTR2A ag conf inactive
N=c1c2c(-c3ccccc3)c(-c3ccccc3)oc2ncn1CCCN1CCOCC1	none
Cc1ccc(S(=O)(=O)NC(=O)N(C)C2CCCCC2)cc1	none
CCN(CC)C(=O)Nc1ccc(Br)cc1	m5-HT2A agonist 23 | OPRM1 ag inactive | HTR2A ag conf inactive
COc1ccc2[nH]cc(CCNC(=O)C3CCCCC3)c2c1	m5-HT2A agonist 14.7 | OPRM1 ag inactive | HTR2A ag conf inactive
OCCNc1nc(Nc2ccccc2C(F)(F)F)nc(N2CCCC2)n1	m5-HT2A agonist 17 | OPRM1 ag inactive | HTR2A ag conf inactive
O=C(O)c1ccc(N/N=C/C2=Cc3ccccc3OC2)cc1	none
CCc1ccc(NC(=O)C2CCN(c3c(N4CCCC4)c(=O)c3=O)CC2)cc1	none
COc1cc(NC(=O)c2ccccc2-n2cnnn2)cc(OC)c1	none
O=C(NCC1CC1)c1cccs1	none (no result: PP1 counter, JMJD2C inh, PP5 primary, T cell modulator)
CCOC(=O)c1cnn(-c2ccccc2)c1-c1ccncc1	none
O=C(Nc1ccccc1)Nc1nnc(SCc2ccc(Cl)cc2)s1	m5-HT2A agonist 17 | OPRM1 ag inactive | HTR2A ag conf inactive
CC1(C(=O)NCC2CC2)Cc2c(-c3cccc(C(N)=O)c3)ccnc2O1 (configuration not stated)	m5-HT2A agonist 14.4 (no result: PP1 counter, JMJD2C inh, PP5 primary, T cell modulator) | OPRM1 ag inactive | HTR2A ag conf inactive
COc1cc(OC)cc(-c2c(-c3ccc(F)cc3)c3cc(-c4ccc5[nH]ccc5c4)ccc3n2C)c1	m5-HT2A agonist 15 | OPRM1 ag inactive | HTR2A ag conf inactive
CN(C(=O)c1ccc(NC(=O)Cc2ccc(NC(=O)C3CCCN(C(=O)CCc4ccccc4)C3)cc2)cc1)C1CCCC1 (configuration not stated)	none (no result: PP1 counter, JMJD2C inh, PP5 primary, T cell modulator)
COc1ccc(C)cc1S(=O)(=O)N1CC(C)OC(C)C1 (configuration not stated)	none
CC1CCCN(CCOc2cccc(Oc3ccccc3)c2)C1 (configuration not stated)	none
COc1ccc(OC)c(NC(=S)N(CCc2c(C)[nH]c3ccc(C)cc23)Cc2cccs2)c1	m5-HT2A agonist 20 | OPRM1 ag inactive | HTR2A ag conf inactive
Cc1ccc(-c2nc3ncccn3c2N)cc1	none (no result: PP1 counter, JMJD2C inh, PP5 primary, T cell modulator)
Nc1nc(N2CCN(Cc3ccccc3)CC2)n[nH]1	m5-HT2A agonist 39 | OPRM1 ag inactive | HTR2A ag conf 110
Cc1cccc(C)c1OCC(=O)Nc1ccccc1N1CCCCC1	none
OCCNc1ncnc2c1c(-c1ccccc1)c(-c1ccccc1)n2Cc1ccco1	m5-HT2A agonist 14 | OPRM1 ag inactive | HTR2A ag conf inactive
CC(C)(C)NC(=O)CN(c1cccc([N+](=O)[O-])c1)S(=O)(=O)c1ccccc1	none
CCOC(=O)/C(C#N)=C\N(C)C	none
O=C(NCCO)C(=O)NCC1OCCCN1S(=O)(=O)c1cccs1 (configuration not stated)	none
COc1ccc(C(CNC(=O)Nc2cccc(C)c2)N2CCN(C)CC2)cc1 (configuration not stated)	none
Cc1nc2ncnn2c(C)c1CCC(=O)NCCCN1CCN(c2cccc(Cl)c2)CC1	m5-HT2A agonist 24 | OPRM1 ag 0.9 | HTR2A ag conf 80
O=C(NCc1c[nH]c2ccccc12)c1ccccc1	none
COC(=O)Nc1nnc(COc2ccccc2)s1	none
COc1cc(OC)c(NC(=O)C2CCCO2)cc1Cl (configuration not stated)	m5-HT2A agonist 16 | OPRM1 ag inactive | HTR2A ag conf inactive
COCC(C)n1c(C)cc(C(=O)COC(=O)c2cnc(Cl)c(Cl)c2)c1C (configuration not stated)	m5-HT2A agonist 15.4 (no result: PP1 counter, PP5 primary) | OPRM1 ag inactive | HTR2A ag conf inactive
Cn1c(SCC(=O)NCC2CCCO2)nnc1-c1c[nH]c2ccccc12 (configuration not stated)	m5-HT2A agonist 37 | OPRM1 ag inactive | HTR2A ag conf inactive
O=C(NCc1ccc(F)cc1)c1cc(C2CCCCN2C(=O)c2ccc(Cl)cc2)on1 (configuration not stated)	m5-HT2A agonist 15.1 (no result: PP1 counter, JMJD2C inh, PP5 primary, T cell modulator) | OPRM1 ag inactive | HTR2A ag conf inactive
Cc1cc(C)nc(SCC(=O)Nc2ccc(S(=O)(=O)Nc3ncccn3)cc2)n1	m5-HT2A agonist 19 | OPRM1 ag inactive | HTR2A ag conf inactive
Cc1c(C(=O)NCc2cccc(C(F)(F)F)c2)sc(=O)n1Cc1ccccc1F	m5-HT2A agonist 24.8 (no result: PP1 counter, JMJD2C inh, PP5 primary, T cell modulator) | OPRM1 ag inactive | HTR2A ag conf inactive
COc1ncc(-c2ccc3c(c2)S(=O)(=O)c2cccc(C(=O)O)c2C3=O)cn1	m5-HT2A agonist 18 (no result: JMJD2C inh) | OPRM1 ag inactive | HTR2A ag conf inactive
COc1cc(SC)ccc1C(=O)Nc1nccs1	none
